pEC50: −log10 of the molar value. Calls of active or inactive are those of the source. The calls are words filed in the database; no cut-off is given here.

The subject of one test is Danio rerio. As to the kind of experiment: In vivo inhibition of porcupine in zebrafish embryos assessed as inhibition of Wnt/beta-casein-mediated posterior axis formation at 1 to 5 uM applied in aquarium water by mCherry-based reporter gene assay. In kind it is functional, organism-based. Particulars: in the assay text read “beta-catenin” for “beta-casein”. In outline:
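Zebrafish embryos carrying an mCherry-based Wnt/β-catenin signaling reporter were exposed to increasing concentrations of compound in the aquarium water. Whole-animal fluorescence intensity was quantified, and posterior axis formation was scored.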
In the case of `O=C(CSc1nc2c(c(=O)n1-c1ccccc1)SCC2)Nc1ccc(-c2cccs2)cn1`, the inhibition result was “Active”.

As to `O=C(CSc1nc2c(c(=O)n1-c1ccccc1)SCC2)Nc1ccc(-c2ccoc2)cn1`, the inhibition result was “inactive”. As to `O=C(CSc1nc2c(c(=O)n1-c1ccccc1)SCC2)Nc1ccc(-c2cncnc2)cn1`, the inhibition entry is “inactive”.

A further test addresses T1, Protein-serine O-palmitoleoyltransferase porcupine (Mus musculus, UniProt Q9JJJ7).
T1 sequence (Q9JJJ7 whole entry): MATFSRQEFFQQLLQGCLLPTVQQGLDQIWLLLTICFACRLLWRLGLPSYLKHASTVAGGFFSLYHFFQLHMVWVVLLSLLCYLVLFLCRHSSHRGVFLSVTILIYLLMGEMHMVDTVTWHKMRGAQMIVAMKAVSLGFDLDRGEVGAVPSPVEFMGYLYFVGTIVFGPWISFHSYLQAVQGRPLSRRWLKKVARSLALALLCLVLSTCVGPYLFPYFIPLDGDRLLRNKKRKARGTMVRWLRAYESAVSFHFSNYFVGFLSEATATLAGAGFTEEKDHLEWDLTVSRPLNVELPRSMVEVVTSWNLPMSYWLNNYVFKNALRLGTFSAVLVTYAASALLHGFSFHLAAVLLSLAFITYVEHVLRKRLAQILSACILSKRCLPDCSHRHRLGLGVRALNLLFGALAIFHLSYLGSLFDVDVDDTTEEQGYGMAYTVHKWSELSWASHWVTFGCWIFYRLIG
As to the kind of experiment: Inhibition of porcupine-mediated Wnt signalling in mouse L cells after 24 hrs by SuperTopflash reporter assay. Type of test: cell-based.
Conditions: not given
Background: In a reporter assay the amount or activity of a reporter protein is the signal.
Usually pEC50 stands for −log10 of the EC50, conventionally taken in molar units. A low value points to a large EC50. Molecule `COc1ccc(-n2nc(C(=O)NCC(=O)Nc3nc4ccc(C)cc4s3)c3ccccc3c2=O)cc1` had a pEC50 of 7.60.

In the case of `O=C(CNC(=O)c1nn(-c2ccc(F)cc2)c(=O)c2ccccc12)Nc1nc2ccccc2s1`, the negative logarithm of the EC50 (pEC50) was under 4.60. The same measure, in the same setting: the same measure for `CCOC(=O)c1ccc(NC(=O)CSc2nc3c(c(=O)n2-c2ccccc2)SCC3)cc1`: 6.52. On the same count and under the same terms, to `O=C(CSc1nc2c(c(=O)n1-c1ccccc1)SCC2)Nc1ncc(-c2ccoc2)cn1` belongs 8.82; to `O=C(CSc1nc2c(c(=O)n1-c1ccccc1)SCC2)Nc1ccc(-c2cccs2)cn1`, 9.52.

`O=C(CSc1nc2c(c(=O)n1-c1ccccc1)SCC2)Nc1ccc(N2CCCCC2)cc1` had a pEC50 of 7.52. Against the preceding molecule, the pEC50 is 2.00 log units lower.

`CN(C)c1ccc(NC(=O)CSc2nc3c(c(=O)n2-c2ccccc2)SCC3)cc1` gave a pEC50 of under 6.00.

For the molecule `O=C(CNC(=O)c1nn(-c2ccccc2)c(=O)c2ccccc12)Nc1nc2ccc(C(F)(F)F)cc2s1`, the pEC50 is 6.96. On the same count and under the same terms, to `O=C(CSc1nc2c(c(=O)n1-c1ccccc1)SCC2)Nc1ccc(-c2ccccc2)cc1` belongs 9.12.

`O=C(CSc1nc2c(c(=O)n1-c1ccccc1)SCC2)Nc1nc(-c2ccccc2)cs1` gave a pEC50 of 6.46.

As for `O=C(CNC(=O)c1nn(-c2ccc(F)cc2)c(=O)c2ccccc12)Nc1nc2ccc(Cl)cc2s1`, the pEC50 is 7.60. The same measure, in the same setting: to `COc1ccccc1-n1nc(C(=O)NCC(=O)Nc2nc3ccccc3s2)c2ccccc2c1=O` belongs 5.00; to `O=C(CSc1nc2c(c(=O)n1-c1ccccc1)SCC2)Nc1ccc(-c2ccco2)cn1`, 8.46; to `COc1ccc2nc(NC(=O)CSc3nc4c(c(=O)n3-c3ccc(F)cc3)SCC4)sc2c1`, 6.60. Same read-out and setting: to `O=C(CSc1nc2c(c(=O)n1-c1ccccc1)SCC2)Nc1nc2ccc(C(F)(F)F)cc2s1` belongs 7.40; to `O=C(CSc1nc2c(c(=O)n1-c1ccccc1)SCC2)Nc1ccccc1-c1ccccc1`, under 5.30. The same measure, in the same setting: the same measure for `O=C(CNC(=O)c1nn(-c2ccccc2)c(=O)c2ccccc12)Nc1nc2ccc([N+](=O)[O-])cc2s1`: 6.62; for `O=C(CSc1nc2c(c(=O)n1-c1ccc(F)cc1)SCC2)Nc1nc2ccc(C(F)(F)F)cc2s1`: 7.00; for `Cc1ccc2nc(NC(=O)CSc3nc4c(c(=O)n3C)SC(C)C4)sc2c1` (stereo not given): 7.82. The molecule `COc1ccc2nc(NC(=O)CNC(=O)c3nn(-c4ccc(F)cc4)c(=O)c4ccccc34)sc2c1` gave a pEC50 of 7.05. On the same count and under the same terms, to `O=C(CNC(=O)c1nn(-c2ccccc2)c(=O)c2ccccc12)Nc1nc2ccc(Cl)cc2s1` belongs 7.52; to `Cc1ccc2nc(NC(=O)CSc3nc4c(c(=O)n3-c3ccc(F)cc3)SCC4)sc2c1`, 7.40; to `CC(=O)c1ccc(NC(=O)CSc2nc3c(c(=O)n2-c2ccccc2)SCC3)cc1`, under 6.00.

`COc1ccc(-n2nc(C(=O)NCC(=O)Nc3nc4ccc(OC)cc4s3)c3ccccc3c2=O)cc1`: the pEC50 is 7.22. As to `Cc1ccc2nc(NC(=O)CNC(=O)c3nn(-c4ccc(F)cc4)c(=O)c4ccccc34)sc2c1`, the pEC50 is 7.00. In turn, `COc1ccccc1-n1c(SCC(=O)Nc2nc3ccc(Cl)cc3s2)nc2c(c1=O)SCC2` showed a pEC50 of 7.30. Compared with the last molecule, the pEC50 is 0.30 log units higher. On the same count and under the same terms, the same measure for `O=C(CSc1nc2c(c(=O)n1-c1ccccc1)SCC2)Nc1ccc(-c2ccoc2)cn1`: 8.82; for `O=C(CSc1nc2c(c(=O)n1-c1ccc(F)cc1)SCC2)Nc1nc2ccc(Cl)cc2s1`: 6.76. As for `CCn1c(SCC(=O)Nc2nc3ccccc3s2)nc2c(c1=O)SC(C)C2` (stereo not given), the pEC50 was 5.40. `COc1ccc2nc(NC(=O)CNC(=O)c3nn(-c4ccccc4)c(=O)c4ccccc34)sc2c1` had a pEC50 of 6.68. Against the preceding molecule, the pEC50 is 1.28 log units higher. The same measure, in the same setting: to `O=C(CSc1nc2c(c(=O)n1-c1ccccc1)SCC2)Nc1ccc(-c2ccccc2)nc1` belongs 9.52; to `O=C(CSc1nc2c(c(=O)n1-c1ccccc1)SCC2)Nc1ncc(-c2ccco2)cn1`, 8.46; to `O=C(CNC(=O)c1nn(-c2ccccc2)c(=O)c2ccccc12)Nc1nc2ccc(F)cc2s1`, 6.33. As to `Cc1ccc2nc(NC(=O)CSc3nc4c(c(=O)n3-c3ccccc3)SCC4)sc2c1`, the pEC50 was 7.52. With `O=C(CSc1nc2c(c(=O)n1-c1ccccc1)SCC2)Nc1ncc(-c2ccccc2)cn1`, the pEC50 was 7.82. On the same count and under the same terms, to `COc1ccccc1-n1c(SCC(=O)Nc2nc3ccc(C)cc3s2)nc2c(c1=O)SCC2` belongs 7.60; to `COc1ccc2nc(NC(=O)CNC(=O)c3ccc(=O)n(-c4ccccc4)c3)sc2c1`, under 4.60; to `COc1ccc(-n2nc(C(=O)NCC(=O)Nc3nc4ccc(Cl)cc4s3)c3ccccc3c2=O)cc1`, 7.82. With `CCOC(=O)c1ccc2nc(NC(=O)CNC(=O)c3nn(-c4ccccc4)c(=O)c4ccccc34)sc2c1`, the pEC50 is under 4.60. In the case of `Cc1ccc2nc(NC(=O)CNC(=O)c3nn(-c4ccccc4)c(=O)c4ccccc34)sc2c1`, the pEC50 was 7.46. Molecule `O=C(CNC(=O)c1nn(-c2ccc(F)cc2)c(=O)c2ccccc12)Nc1nc2ccc(C(F)(F)F)cc2s1` gave a pEC50 of 7.05. Still for that read-out and setting: to `O=C(CSc1nc2c(c(=O)n1-c1ccccc1)SCC2)Nc1ccc(-c2ccncc2)cc1` belongs 8.52; to `O=C(CSc1nc2c(c(=O)n1-c1ccccc1)SCC2)Nc1ccc(-c2cccnc2)cc1`, 9.35; to `O=C(CSc1nc2c(c(=O)n1-c1ccccc1)SCC2)Nc1ccc(-c2cncnc2)cn1`, 8.26.

Molecule `COc1ccc2nc(NC(=O)CSc3nc4c(c(=O)n3-c3ccccc3)SCC4)sc2c1` had a pEC50 of 7.40. Same read-out and setting: to `COc1ccc(-n2c(SCC(=O)Nc3nc4ccc(Cl)cc4s3)nc3c(c2=O)SCC3)cc1` belongs 7.46.

For `O=C(CSc1nc2c(c(=O)n1-c1ccccc1)SCC2)Nc1ncc(-c2ccccc2)s1`, the negative-log EC50 (pEC50) is 7.26.

The molecule `COc1ccc(-n2c(SCC(=O)Nc3nc4ccc(C(F)(F)F)cc4s3)nc3c(c2=O)SCC3)cc1` had a pEC50 of 7.00. Still for that read-out and setting: to `O=C(CSc1nc2c(c(=O)n1-c1ccccc1)SCC2)Nc1ccc(-c2ccccn2)cc1` belongs 8.40; to `O=C(CSc1nc2c(c(=O)n1-c1ccccc1)SCC2)Nc1ccc(-c2cccnc2)cn1`, 9.00. Same read-out and setting: the same measure for `O=C(CNC(=O)c1nn(-c2ccccc2)c(=O)c2ccccc12)Nc1nc2ccccc2s1`: 5.59.

For `O=C(CSc1nc2c(c(=O)n1-c1ccccc1)SCC2)Nc1cccc(-c2ccccc2)c1`, the pEC50 is under 5.30. Take `COc1ccc(-n2nc(C(=O)NCC(=O)Nc3nc4ccccc4s3)c3ccccc3c2=O)cc1`: the pEC50 is 4.60. Same read-out and setting: to `COc1ccc2nc(NC(=O)CNC(=O)c3nn(-c4ccccc4OC)c(=O)c4ccccc34)sc2c1` belongs 7.05.

In turn, `O=C(CSc1nc2c(c(=O)n1-c1ccccc1)SCC2)Nc1nc2ccc(Cl)cc2s1` gave a pEC50 of 7.40. This pEC50 lies 0.35 log units higher than the previous one. `O=C(CSc1nc2c(c(=O)n1-c1ccccc1)SCC2)Nc1ccc(-c2ccsc2)cn1`: the pEC50 was 8.70. The molecule `COc1ccc2nc(NC(=O)CSc3nc4c(c(=O)n3-c3ccccc3OC)SCC4)sc2c1` had a pEC50 of 7.30. Compared with the last molecule, the pEC50 is 1.40 log units lower. `CCOc1ccc(NC(=O)CSc2nc3c(c(=O)n2-c2ccccc2)SCC3)cc1`: the pEC50 was 6.00. Against the preceding molecule, the pEC50 is 1.30 log units lower.

As to `O=C(CNC(=O)c1nn(-c2ccccc2)c(=O)c2ccccc12)Nc1nccs1`, the pEC50 was under 4.60. On the same count and under the same terms, the same measure for `COc1ccc2nc(NC(=O)CSc3nc4c(c(=O)n3-c3ccccc3)SCC4)ccc2c1`: 6.24; for `COc1ccccc1-n1c(SCC(=O)Nc2nc3ccc(C(F)(F)F)cc3s2)nc2c(c1=O)SCC2`: 7.52. For `COc1ccc(-n2c(SCC(=O)Nc3nc4ccc(OC)cc4s3)nc3c(c2=O)SCC3)cc1`, the pEC50 was 6.92.
